Experimental data: ChEMBL document CHEMBL4400528, “Discovery and Optimization of Selective and in Vivo Active Inhibitors of the Lysophosphatidylserine Lipase α/β-Hydrolase Domain-Containing 12 (ABHD12)” (J Med Chem, 2019)
Activity calls are given as the source filed them. No cut-off for these calls is given here.

How the values were obtained:
[1] = biological target: T1, Lysophosphatidylserine lipase ABHD12 (Mus musculus, UniProt Q99LR1); test: Inhibition of JJH350 binding to ABHD12 in mouse brain membrane proteome incubated for 20 mins by CuAAC fluorescence dependent gel-based competitive ABPP assay; assay type: cell membranes
T1 sequence (Q99LR1 whole entry): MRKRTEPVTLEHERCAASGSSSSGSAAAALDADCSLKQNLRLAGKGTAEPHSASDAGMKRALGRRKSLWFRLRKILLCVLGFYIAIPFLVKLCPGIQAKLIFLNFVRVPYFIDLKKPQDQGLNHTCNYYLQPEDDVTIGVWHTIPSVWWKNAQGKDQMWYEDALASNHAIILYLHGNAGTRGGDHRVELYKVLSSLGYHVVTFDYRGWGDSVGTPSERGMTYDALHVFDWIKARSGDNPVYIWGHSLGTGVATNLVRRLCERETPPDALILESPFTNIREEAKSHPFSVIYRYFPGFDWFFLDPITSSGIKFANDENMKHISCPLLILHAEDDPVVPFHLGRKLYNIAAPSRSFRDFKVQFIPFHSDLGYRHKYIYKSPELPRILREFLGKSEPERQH
Outline: (§1)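 Brain membrane fraction (1 mg/mL; DPBS homogenate, 16,000 x g pellet) treated with inhibitor for 20 min at room temperature. JJH350 (2 μM) added for 45 min at 37 °C, then CuAAC with rhodamine-PEG3-azide, CuSO4, TBTA and TCEP for 1 h at room temperature. Run on 10% SDS-PAGE and read by in-gel fluorescence. ABHD12 band normalized to control-treated sample (100%); IC50 from log dose-response fit.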

[2] = biological target: T2, Lysophosphatidylserine lipase ABHD12 (Mus musculus) (UniProt Q99LR1); test: Inhibition of JJH350 binding to ABHD12 in mouse brain membrane proteome at 2 uM after 20 mins by CuAAC based fluorescence scanning assay relative to control; assay type: cell membranes; outline: as §1
T2 sequence (whole entry): T1 sequence (Q99LR1 whole entry)

[3] = biological target: T2, Lysophosphatidylserine lipase ABHD12 (Mus musculus); test: Inhibition of JJH350 binding to ABHD12 in mouse brain membrane proteome at 10 uM after 20 mins by CuAAC based fluorescence scanning assay relative to control; assay type: cell membranes; outline: as §1
[4] = biological target: T3, Lysophosphatidylserine lipase ABHD12 (Homo sapiens) (UniProt Q8N2K0); test: Time dependent inhibition of FP-Rh binding to ABHD12 (unknown origin) expressed in HEK293T cell membranes by gel-based ABPP assay
T3 sequence (whole entry): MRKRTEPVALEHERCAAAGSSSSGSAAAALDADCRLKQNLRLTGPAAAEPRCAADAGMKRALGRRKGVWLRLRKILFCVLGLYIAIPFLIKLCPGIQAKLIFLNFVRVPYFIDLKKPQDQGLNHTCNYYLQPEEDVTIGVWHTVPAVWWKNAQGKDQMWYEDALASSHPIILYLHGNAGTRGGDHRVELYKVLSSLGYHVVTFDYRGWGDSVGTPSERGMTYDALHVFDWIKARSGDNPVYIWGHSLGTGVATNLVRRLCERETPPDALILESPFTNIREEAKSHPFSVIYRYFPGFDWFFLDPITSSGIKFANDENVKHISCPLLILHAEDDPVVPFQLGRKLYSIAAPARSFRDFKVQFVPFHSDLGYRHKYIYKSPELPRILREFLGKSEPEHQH

[5] = biological target: T3, Lysophosphatidylserine lipase ABHD12 (Homo sapiens); test: Inhibition of ABHD12 in PMA-differentiated human THP1 cells assessed as increase in TNF-alpha production at 1 uM treated simultaneously with IFN-gamma/LPS for 24 hrs and measured 6 to 24 hrs after stimulation
Outline: (§2)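 THP-1 cells grown in RPMI/10% FBS/0.05 mM 2-mercaptoethanol, plated 2.5×10^6 per well. Treated 24 h with 150 ng/mL PMA, washed, rested 24 h. Polarized to M1 with 20 ng/mL IFN-γ plus 10 pg/mL LPS for 24 h. Compound or DMSO (test 0.1–1 μM) present at every step. Media sampled 6 and 24 h after stimulation; cytokines by MSD V-Plex. Mean ± SEM, four biological experiments.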

[6] = biological target: T3, Lysophosphatidylserine lipase ABHD12 (Homo sapiens); test: Inhibition of ABHD12 in PMA-differentiated human THP1 cells assessed as increase in IL-1beta production at 1 uM treated simultaneously with IFN-gamma/LPS for 24 hrs and measured 6 to 24 hrs after stimulation; outline: as §2
[7] = biological target: T3, Lysophosphatidylserine lipase ABHD12 (Homo sapiens); test: Inhibition of ABHD12 in PMA-differentiated human THP1 cells assessed as increase in CCL3 production at 1 uM treated simultaneously with IFN-gamma/LPS for 24 hrs and measured 6 to 24 hrs after stimulation; outline: as §2
[8] = biological target: T3, Lysophosphatidylserine lipase ABHD12 (Homo sapiens); test: Inhibition of ABHD12 in PMA-differentiated human THP1 cells assessed as increase in CCL4 production at 1 uM treated simultaneously with IFN-gamma/LPS for 24 hrs and measured 6 to 24 hrs after stimulation; outline: as §2
[9] = biological target: T1, Lysophosphatidylserine lipase ABHD12; test: Inhibition of FP-Rh probe binding to ABHD12 in mouse brain membrane proteome incubated for 45 mins by CuAAC fluorescence dependent gel-based competitive ABPP assay; assay type: cell membranes
Outline: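 Mouse brain membrane proteome (1 mg/mL) preincubated with inhibitor for 45 min at 37 °C. Labelled with FP-Rh (1 μM) or JJH350 (2 μM) for 45 min at 37 °C. JJH350 samples were clicked to Rh-N3 (25 μM) by CuAAC for 60 min at room temperature. Read by 10% SDS-PAGE and in-gel fluorescence scanning. Band intensity taken relative to control (100%), and IC50 from log(inhibitor) vs normalized response.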

Mus musculus = test: In vivo inhibition of JJH350 binding to ABHD12 in mouse at 30 mg/kg, ip treated for 4 hrs by CuAAC based fluorescence scanning assay; assay type: functional, organism-based
Outline: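 Mice injected i.p. at 10 μL/g body weight with fresh suspension in EtOH/PEG40/DPBS 1:1:18. Anesthetized with isoflurane, killed by cervical dislocation, tissues harvested. Tissues dounce-homogenized in DPBS; membrane fraction from 16,000 x g spin. Labelled with JJH350, then CuAAC to rhodamine-azide, SDS-PAGE and fluorescence scanning.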

[10] = biological target: T3, Lysophosphatidylserine lipase ABHD12 (Homo sapiens); test: Inhibition of ABHD12 (unknown origin) expressed in HEK293T cell membranes at 10 uM using 17:1 lyso-PS as substrate preincubated for 20 mins followed by substrate addition measured after 30 mins by LC-MS analysis
Outline: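 Membranes from HEK293T overexpressing ABHD12 (0.25 mg/mL) in DPBS preincubated with compound for 20 min at room temperature. 17:1 lyso-PS added (100 μM final) and incubated 30 min at 37 °C. Quenched with 2:1 CHCl3/MeOH containing 1 nmol 15:0 FFA internal standard. Organic phase analyzed by LC-MS on C18 with NH4OH-containing gradient.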

| Compound | IC50 [1] [nM] | inhibition [2] [%] | inhibition [3] [%] | further results |
| --- | --- | --- | --- | --- |
| FC(F)(F)Oc1ccc(Oc2ccnc(N3CCCC(NC(=S)Nc4cccnc4)C3)c2Cl)c(Cl)c1 (centres undefined) | 90000 |  |  |  |
| FC(F)(F)Oc1ccc(Oc2ccnc(N3CCC(NC(=S)Nc4cccnc4)CC3)c2Cl)cc1Cl | 33 |  |  |  |
| COc1ccc(Oc2ccnc(N3CCC(NC(=S)Nc4cccnc4)CC3)c2)cc1 | 2900 |  |  |  |
| N#Cc1c(Oc2ccc(OC(F)(F)F)cc2)ccnc1N1CCC(NC(=S)Nc2cccnc2)CC1 | 180 |  |  |  |
| S=C(Nc1cccnc1)NC1CCN(c2cc(OCc3ccccc3)ccn2)CC1 | 2800 |  |  |  |
| FC(F)(F)c1cnc(NCCCCCCNC(=S)Nc2cccnc2)c(Cl)c1 |  | 22 | 70 |  |
| FC(F)(F)c1cnc(NCCCCCNC(=S)Nc2cccnc2)c(Cl)c1 |  | 54 | 90 |  |
| FC(F)(F)Oc1ccc(Oc2ccnc(N3CCC[C@H](NC(=S)Nc4cccnc4)C3)c2Cl)c(Cl)c1 | > 100000 |  |  | inhibition [5]: inactive; inhibition [6]: inactive; inhibition [7]: inactive; inhibition [8]: inactive |
| COc1ccc(N2CCN(C(=O)ON3C(=O)C4CN(C(=O)c5ccc(Oc6ccccc6)cc5)CCN4C3=O)CC2)cc1 (centres undefined) |  |  |  | IC50 [9]: 320 nM; inhibition (Mus musculus): Active |
| FC(F)(F)Oc1ccccc1Oc1ccnc(N2CCC(NC(=S)Nc3cccnc3)CC2)c1Cl | 96 |  |  |  |
| S=C(Nc1cccnc1)NC1CCN(c2cc(OC3CCCCC3)ccn2)CC1 | 3400 |  |  |  |
| FC(F)(F)Oc1cccc(Oc2ccnc(N3CCC(NC(=S)Nc4cccnc4)CC3)c2Cl)c1 | 89 |  |  |  |
| Fc1ccc(Oc2ccnc(N3CCC(NC(=S)Nc4cccnc4)CC3)c2)cc1 | 1400 |  |  |  |
| S=C(Nc1cccnc1)NC1CCN(c2cc(Oc3ccccc3)ccn2)CC1 | 1900 |  |  |  |
| FC(F)(F)Oc1ccc(Oc2ccnc(N3CCC(NC(=S)Nc4cccnc4)CC3)c2C(F)(F)F)cc1 | 2800 |  |  |  |
| FC(F)(F)Oc1ccc(Oc2ccnc(N3CCC(NC(=S)Nc4cccnc4)CC3)c2)cc1 | 410 |  |  |  |
| FC(F)(F)Oc1ccc(Oc2ccnc(N3CCC(NC(=S)Nc4cccnc4)CC3)c2Cl)cc1 | 25 |  |  |  |
| COc1ccc(N2CCN(C(=O)ON3C(=O)C4CN(Cc5ccc(Oc6ccccc6)cc5)CCN4C3=O)CC2)cc1 (centres undefined) |  |  |  | IC50 [9]: > 10000 nM |
| Cc1c(Oc2ccc(OC(F)(F)F)cc2)ccnc1N1CCC(NC(=S)Nc2cccnc2)CC1 | 26 |  |  |  |
| FC(F)(F)c1cnc(NCCCNC(=S)Nc2cccnc2)c(Cl)c1 |  | 0 | 0 |  |
| FC(F)(F)c1cnc(N2CCC(NC(=S)N3CCCc4ccccc43)CC2)c(Cl)c1 |  | 0 | 0 |  |
| FC(F)(F)c1cnc(NCCCCNC(=S)Nc2cccnc2)c(Cl)c1 |  | 12 | 35 |  |
| FC(F)(F)Oc1ccc(Oc2ccnc(N3CCC[C@@H](NC(=S)Nc4cccnc4)C3)c2Cl)c(Cl)c1 | 100000 |  |  |  |

Further lines, with some results ahead:

| IC50 [1] [nM] | inhibition [2] [%] | inhibition [3] [%] | Compound | further results |
| --- | --- | --- | --- | --- |
| > 5000 |  |  | S=C(Nc1cccnc1)NC1CCN(c2ncccc2Cl)CC1 |  |
| 640 |  |  | FC(F)(F)c1ccnc(N2CCC(NC(=S)Nc3cccnc3)CC2)c1 |  |
|  | 1 | 29 | O=C(Nc1cccnc1)NC1CCN(c2ncc(C(F)(F)F)cc2Cl)CC1 |  |
| 1900 |  |  | FC(F)(F)c1ccc(N2CCC(NC(=S)Nc3cccnc3)CC2)nc1 |  |
| 1400 |  |  | FC(F)(F)c1cc(N2CCC(NC(=S)Nc3cccnc3)CC2)ncc1Cl |  |
|  | 19 | 63 | FC(F)(F)c1cnc(N2C3CCC2CC(NC(=S)Nc2cccnc2)C3)c(Cl)c1 (centres undefined) |  |
|  | 0 | 4 | FC(F)(F)c1cnc(N2CCCC(NC(=S)Nc3cccnc3)C2)c(Cl)c1 (centres undefined) |  |
| 2100 |  |  | S=C(Nc1cccnc1)NC1CCN(c2cc(Cl)ccn2)CC1 |  |
| > 5000 |  |  | COc1ccnc(N2CCC(NC(=S)Nc3cccnc3)CC2)c1 |  |
|  | 9 | 59 | FC(F)(F)c1cnc(N2CCCC(NC(=S)Nc3cccnc3)CC2)c(Cl)c1 (centres undefined) |  |
| 1100 | 89 | 96 | FC(F)(F)c1cnc(N2CCC(NC(=S)Nc3cccnc3)CC2)c(Cl)c1 | TDI [4]: inactive |
| 300 |  |  | FC(F)(F)c1ccnc(N2CCC(NC(=S)Nc3cccnc3)CC2)c1Cl |  |
|  | 66 | 96 | FC(F)(F)c1cnc(N2CCC(NC(=S)Nc3ccccc3)CC2)c(Cl)c1 |  |
| 4700 |  |  | S=C(Nc1cccnc1)NC1CCN(c2cc(OCC3CC3)ccn2)CC1 |  |
|  | 0 | 1 | COc1ccc(NC(=S)NC2CCN(c3ncc(C(F)(F)F)cc3Cl)CC2)cn1 |  |
|  | 31 | 61 | CN(C(=S)Nc1cccnc1)C1CCN(c2ncc(C(F)(F)F)cc2Cl)CC1 |  |
| > 5000 |  |  | FC(F)(F)c1cccnc1N1CCC(NC(=S)Nc2cccnc2)CC1 |  |
| 3100 |  |  | Cc1cnc(N2CCC(NC(=S)Nc3cccnc3)CC2)c(Cl)c1 |  |
| 630 |  |  | FC(F)(F)c1cccc(N2CCC(NC(=S)Nc3cccnc3)CC2)n1 |  |
| > 50000 |  |  | Cc1cnc(N2CCN(NC(=S)Nc3cccnc3)CC2)c(Cl)c1 | inhibition [10]: inactive |
|  | 0 | 2 | FC(F)(F)c1cnc(N2CCC(NC(=S)Nc3cnc4ccccc4c3)CC2)c(Cl)c1 |  |
|  | 1 | 12 | FC(F)(F)c1cnc(N2CCC(NC(=S)Nc3cccnc3)C2)c(Cl)c1 (centres undefined) |  |
| 540 |  |  | FC(F)(F)c1cc(Cl)nc(N2CCC(NC(=S)Nc3cccnc3)CC2)c1 |  |
